Data taken from ChEMBL document CHEMBL1641401, “Synthesis of antimitotic polyalkoxyphenyl derivatives of combretastatin using plant allylpolyalkoxybenzenes” (2010).
The source made the active and inactive calls.

Assays:
Paracentrotus lividus [1] = experiment: Antimitotic activity against Paracentrotus lividus embryo assessed as cleavage alteration after 2.5 to 6 hrs post fertilization by sea urchin embryo assay; type: functional
How it was run: (§1)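 Fertilized sea urchin eggs, cultured at room temperature in filtered seawater with paddle agitation (60 rpm), exposed 10-25 min post-fertilization (45-60 min before first cleavage) to 2-fold decreasing concentrations as a monolayer, up to 2000 embryos/mL. Stocks: 5 mM in 95% EtOH, or 5-20 mM in DMSO then 10-fold diluted in 95% EtOH. Cleavage scored microscopically 2.5-6 h post-fertilization. EC = threshold concentration causing cleavage alteration with death before hatching or full arrest.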

Paracentrotus lividus [2] = experiment: Antimitotic activity against Paracentrotus lividus embryo assessed as cleavage arrest after 2.5 to 6 hrs post fertilization by sea urchin embryo assay; type: functional; how it was run: as §1
Paracentrotus lividus [3] = experiment: Antimitotic activity against Paracentrotus lividus embryo assessed as embryo spinning after 0.5 to 20 hrs post dose by sea urchin embryo assay; type: functional
How it was run: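 Free-swimming blastulae from the same culture treated just after hatching (9-12 h post-fertilization) in filtered seawater at room temperature. Final DMSO at most 0.05%, EtOH at most 1%. Tubulin destabilization scored microscopically as loss of forward movement, settling to the vessel bottom and rapid spinning about the animal-vegetal axis.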

Paracentrotus lividus [4] = experiment: Antimitotic activity against Paracentrotus lividus embryo assessed as cleavage alteration up to 5 uM after 2.5 to 6 hrs post fertilization by sea urchin embryo assay; type: functional, organism-based
How it was run: (§2)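 Fertilized sea urchin eggs, treated 10-25 min after fertilization (45-60 min before first cleavage), exposed to 2-fold decreasing concentrations; monolayer in filtered seawater at room temperature, up to 2000 embryos/mL. Compounds from EtOH or DMSO stocks diluted in 95% EtOH; final DMSO ≤0.05%, EtOH ≤1%. Cleavage scored microscopically 2.5-6 h post-fertilization; EC = threshold concentration causing cleavage alteration with death before hatching or full mitotic arrest.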

Paracentrotus lividus [5] = experiment: Antimitotic activity against Paracentrotus lividus embryo assessed as cleavage alteration up to 80 to 100 uM after 2.5 to 6 hrs post fertilization by sea urchin embryo assay; type: functional, organism-based; how it was run: as §2

Structure (SMILES)	EC (Paracentrotus lividus [1])	EC (Paracentrotus lividus [2])	EC (Paracentrotus lividus [3])	Activity (Paracentrotus lividus [4])	Activity (Paracentrotus lividus [5])
COc1ccc(/C=C\c2cc(OC)c3c(c2OC)OCO3)cc1O	0.02 µM	0.1 µM	1 µM	–	–
C/C=C/c1cc(OC)c(OC)c(OC)c1OC	–	–	–	inactive	–
COc1ccc(-c2nnc(-c3cc4c(c(OC)c3OC)OCO4)[nH]2)cc1O	4 µM	>4 µM	>4 µM	–	–
COc1cc(/C=C/c2cc(OC)c3c(c2OC)OCO3)ccc1O	>4 µM	>4 µM	>5 µM	–	–
COc1ccc(/C=C\c2cc(OC)c(OC)c(OC)c2)cc1O [COMBRETASTATIN A4]	0.002 µM	0.01 µM	0.05 µM	–	–
COc1cccc(-c2nnc(-c3ccc(OC)c(OC)c3)o2)c1	0.05 µM	4 µM	2 µM	–	–
COc1ccc(/C=C(/C(=O)O)c2cc(OC)c(OC)c(OC)c2)cc1O	>11.2 µM	>11.2 µM	>11.2 µM	–	–
COc1ccc(-c2nc(Cc3cc(OC)c4c(c3OC)OCO4)no2)cc1O	4 µM	>4 µM	>5 µM	–	–
COc1ccc(-c2nnc(-c3cc(OC)c4c(c3)OCO4)o2)cc1O	0.5 µM	2 µM	>5 µM	–	–
COc1ccc(-c2nnc(-c3cc(OC)c4c(c3)OCO4)[nH]2)cc1O	2 µM	>4 µM	>5 µM	–	–
C=CCc1cc(OC)c2c(c1)OCO2	–	–	–	–	inactive
COc1ccc(/C=C/c2cc3c(cc2OC)OCCO3)cc1O	0.1 µM	2 µM	>5 µM	–	–
C=CCc1cc2c(c(OC)c1OC)OCO2	–	–	–	–	inactive
COc1ccc(/C=C/c2ccc3c(c2)OCCO3)cc1O	0.1 µM	1 µM	2 µM	–	–
C=CCc1cc(OC)c2c(c1OC)OCO2	–	–	–	–	inactive
COc1ccc(-c2nc(-c3cc4c(c(OC)c3OC)OCO4)no2)cc1O	>4 µM	>4 µM	>4 µM	–	–
COc1ccc(-c2nnc(-c3cc(OC)c(OC)c(OC)c3)o2)cc1O	>4 µM	>4 µM	>4 µM	–	–
COc1ccc(/C=C/c2cc(OC)c3c(c2)OCCO3)cc1O	0.02 µM	0.1 µM	2 µM	–	–
COc1ccc(/C=C/c2cc(OC)c3c(c2OC)OCO3)cc1O	0.5 µM	4 µM	5 µM	–	–
COc1ccc(/C=C/c2cc(OC)c(OC)c(OC)c2OC)cc1O	0.1 µM	1 µM	5 µM	–	–
COc1ccc(-c2nc(-c3c(Cl)c(OC)c4c(c3OC)OCO4)no2)cc1O	>4 µM	>4 µM	–	–	–

Structure (SMILES)	EC (Paracentrotus lividus [1])	EC (Paracentrotus lividus [2])	EC (Paracentrotus lividus [3])	Activity (Paracentrotus lividus [4])	Activity (Paracentrotus lividus [5])
COc1ccc(/C=C\c2cc(OC)c3c(c2)OCCO3)cc1O	0.002 µM	0.01 µM	0.05 µM	–	–
COc1ccc(/C=C\c2cc(OC)c(OC)c(OC)c2OC)cc1O	0.02 µM	0.1 µM	1 µM	–	–
COc1cc(-c2noc(-c3ccc4c(c3)OCO4)n2)cc(OC)c1OC	>4 µM	>4 µM	>4 µM	–	–
COc1ccc(-c2nnc(-c3ccc(OC)c(OC)c3)o2)cc1OC	0.5 µM	10 µM	5 µM	–	–
C/C=C/c1cc(OC)c2c(c1OC)OCO2 [ISOAPIOL]	2 µM	8 µM	>10 µM	–	–
COc1ccc(/C=C\c2cc3c(cc2OC)OCCO3)cc1O	0.02 µM	0.2 µM	1 µM	–	–
COc1cc(-c2nnc(-c3cc(OC)c4c(c3)OCO4)o2)cc(OC)c1OC	0.5 µM	2 µM	>5 µM	–	–
C/C=C/c1cc2c(c(OC)c1OC)OCO2 [ISODILLAPIOL]	20 µM	80 µM	>100 µM	–	–
COc1ccc(/C=C\c2cc(OC)c(OC)c(OC)c2)cc1OP(=O)([O-])[O-].[Na+].[Na+] [FOSBRETABULIN DISODIUM]	0.005 µM	0.01 µM	1 µM	–	–
COc1ccc(/C=C\c2cc(OC)c3c(c2)OCO3)cc1O [Combretastatin A-2]	0.002 µM	0.01 µM	0.05 µM	–	–
COc1ccc(-c2nnc(-c3cccc(F)c3)o2)cc1OC	1 µM	>4 µM	>5 µM	–	–
C/C=C/c1cc(OC)c2c(c1)OCO2 [ISOMYRISTICIN]	>5 µM	>5 µM	>5 µM	–	–
COc1ccc(/C=C/c2cc(OC)c3c(c2)OCO3)cc1O	0.02 µM	0.1 µM	1 µM	–	–
COc1ccc(-c2nnc(-c3cc(OC)c4c(c3OC)OCO4)[nH]2)cc1O	>4 µM	>4 µM	>4 µM	–	–
COc1ccc(-c2nc(-c3cc(OC)c4c(c3)OCO4)no2)cc1O	4 µM	>4 µM	>4 µM	–	–
COc1ccc(/C=C\c2ccc3c(c2)OCCO3)cc1O	0.02 µM	0.5 µM	1 µM	–	–
COc1ccc(/C=C/c2cc3c(c(OC)c2OC)OCO3)cc1O	0.1 µM	4 µM	5 µM	–	–
COc1ccc(-c2nc(-c3cc(OC)c4c(c3OC)OCO4)no2)cc1O	>4 µM	>4 µM	>4 µM	–	–
COc1ccc(/C=C\c2cc3c(c(OC)c2OC)OCO3)cc1O	0.01 µM	0.2 µM	0.5 µM	–	–
COc1ccc(-c2nnc(-c3cc(OC)c(OC)c(OC)c3)[nH]2)cc1O	4 µM	>4 µM	>4 µM	–	–
